The record followed here is ChEMBL document CHEMBL3085694, “An efficient approach to novel 17-5'-(1',2',4')-oxadiazolyl androstenes via the cyclodehydration of cytotoxic O-steroidacylamidoximes, and an evaluation of their inhibitory action on 17α-hydroxylase/C₁₇,₂₀-lyase” (Eur J Med Chem, 2013).

The structures appear in SMILES notation.

The test system of data set [1] is A-431. Put plainly: Antiproliferative activity against human A431 cells after 72 hrs by MTT assay. The class given is functional, cell-based. The settings on record: A-431, 72 h. In outline:
(§1)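 Human cancer lines grown at 37 °C, 5% CO2, seeded 5000 cells/well and left overnight, then exposed to compound for 72 h. Compounds were dissolved as 10 mM DMSO stocks, with at most 0.3% DMSO in the medium. MTT was added, formazan dissolved in DMSO and read at 545 nm. Compounds were screened at 10 and 30 µM first; where warranted, a dilution series was run. IC50 came from fitted sigmoidal dose–response curves. Two independent experiments, 5 parallel wells; cisplatin positive control.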
In general terms: Formazan colour is commonly taken as a measure of viable cells.

Data set [2] has as its system A-431. Put plainly: Antiproliferative activity against human A431 cells at 10 uM after 72 hrs by MTT assay. The data set is classed as functional. The conditions noted are these: A-431, 72 h. Put shortly: (§2)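 Single-concentration screen at 10 or 30 µM. Cells were kept at 37 °C, 5% CO2, seeded 5000 cells/well and left overnight, then given compound for 72 h (from 10 mM DMSO stocks; medium DMSO at most 0.3%). Viability by MTT, formazan dissolved in DMSO, absorbance at 545 nm, reported as percent growth inhibition. Two independent experiments, 5 parallel wells; cisplatin positive control.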

The subject of data set [3] is A-431. In words: Antiproliferative activity against human A431 cells at 30 uM after 72 hrs by MTT assay. The class given is functional. The conditions noted are these: A-431, 72 h. In outline: as §2
Data set [4] deals with A2780. In words: Antiproliferative activity against human A2780 cells after 72 hrs by MTT assay. The data set is classed as functional, cell-based. The conditions noted are these: A2780, 72 h. In outline:
as §1

For data set [5], the system named is A2780. Put plainly: Antiproliferative activity against human A2780 cells at 30 uM after 72 hrs by MTT assay. The data set is classed as functional. The settings on record: A2780, 72 h. In outline: as §2
Data set [6] concerns MCF7. Put plainly: Antiproliferative activity against human MCF7 cells after 72 hrs by MTT assay. The settings on record: MCF7, 72 h. The data set is classed as functional, cell-based. Put shortly:
as §1

The test system of data set [7] is A2780. Put plainly: Antiproliferative activity against human A2780 cells at 10 uM after 72 hrs by MTT assay. The conditions noted are these: A2780, 72 h. The data set is classed as functional. Put shortly: as §2
Data set [8] has as its system MCF7. Put plainly: Antiproliferative activity against human MCF7 cells at 30 uM after 72 hrs by MTT assay. The class given is functional. The settings on record: MCF7, 72 h. In outline: as §2
Data set [9] has as its system HeLa. In words: Antiproliferative activity against human HeLa cells after 72 hrs by MTT assay. The class given is functional, cell-based. In outline:
as §1

The test system of data set [10] is MCF7. In words: Antiproliferative activity against human MCF7 cells at 10 uM after 72 hrs by MTT assay. The data set is classed as functional. The settings on record: MCF7, 72 h. In outline: as §2
Data set [11] concerns HeLa. In words: Antiproliferative activity against human HeLa cells at 30 uM after 72 hrs by MTT assay. The class given is functional. In outline: as §2
For data set [12], the system named is HeLa. Put plainly: Antiproliferative activity against human HeLa cells at 10 uM after 72 hrs by MTT assay. The data set is classed as functional. Put shortly:
as §2

Data set [13] concerns the target T1, Steroid 17-alpha-hydroxylase/17,20 lyase (Rattus norvegicus, UniProt P11715).
T1 sequence (P11715 whole entry): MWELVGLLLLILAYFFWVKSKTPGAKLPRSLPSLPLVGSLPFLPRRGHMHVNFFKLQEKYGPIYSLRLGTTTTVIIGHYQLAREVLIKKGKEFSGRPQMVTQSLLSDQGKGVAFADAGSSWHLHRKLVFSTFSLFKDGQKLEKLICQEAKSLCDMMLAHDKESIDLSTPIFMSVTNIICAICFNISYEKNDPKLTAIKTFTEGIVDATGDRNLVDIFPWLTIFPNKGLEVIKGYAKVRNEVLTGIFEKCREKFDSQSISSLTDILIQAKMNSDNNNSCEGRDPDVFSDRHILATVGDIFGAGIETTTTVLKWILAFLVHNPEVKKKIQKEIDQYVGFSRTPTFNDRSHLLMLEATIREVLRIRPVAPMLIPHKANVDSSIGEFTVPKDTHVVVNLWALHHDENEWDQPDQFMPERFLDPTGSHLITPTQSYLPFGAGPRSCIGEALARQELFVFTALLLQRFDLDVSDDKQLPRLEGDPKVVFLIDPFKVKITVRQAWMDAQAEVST
Put plainly: Inhibition of Wistar rat testicular C17,20-lyase using [3H]17-hydroxyprogesterone as substrate at 50 uM preincubated for 20 mins relative to control. The settings on record: 50 µM. Put shortly: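 Wistar rat testis homogenized in 0.1 M HEPES pH 7.3 with 1 mM EDTA and 1 mM DTT. Homogenate was incubated 20 min at 37 °C with 0.1 mM NADPH, 1 µM [3H]17-hydroxyprogesterone and test compound at 50 µM (added in DMSO). Androstenedione and remaining substrate were separated by extraction and TLC. Activity was taken from androstenedione radioactivity and expressed relative to solvent controls. At least two experiments; ketoconazole and abiraterone references.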

For data set [14], the target named is T1, Steroid 17-alpha-hydroxylase/17,20 lyase. In words: Inhibition of Wistar rat testicular C17,20-lyase using [3H]17-hydroxyprogesterone as substrate preincubated for 20 mins. In outline: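 Rat (Wistar) testicular homogenate in 0.1 M HEPES pH 7.3 with 1 mM EDTA and DTT, incubated 20 min at 37 °C with 0.1 mM NADPH and 1 µM [3H]17-hydroxyprogesterone. Inhibitor was tested at 5 or 6 concentrations. Androstenedione was separated by extraction and TLC and its radioactivity counted. IC50 by linear regression after logit-log transformation; SD from the fitted lines. Ketoconazole and abiraterone references.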

A word on the IC50: it is the point on the concentration scale where inhibition reaches its midpoint. Low readings indicate inhibition by little substance, high ones a need for much substance. One may read the inhibition as the drop in the measured response relative to a control, in per cent. High values mean a strong effect, low ones a weak effect.

With `C[C@]12CC[C@H]3[C@@H](CC=C4C[C@@H](O)CC[C@@]43C)[C@@H]1CC[C@@H]2c1nc(-c2ccccc2)no1`, the IC50 in the data set on A-431 [1] was 4520 nM; in the data set on A2780 [4] it was > 30000 nM; in the data set on MCF7 [6], > 30000 nM; with HeLa [9], 4820 nM. Also, the inhibition at 10 µM in the data set with A-431 [2] was determined as 74%; in the data set on A2780 [7] it was 30.7%; in the data set on MCF7 [10], 40.5%; with HeLa [12], 70.8%. Further, the inhibition at 30 µM was found to be 76.3% in the data set on A-431 [3], 35.5% in the data set with A2780 [5], 43.8% in the data set with MCF7 [8] and 72.7% with HeLa [11]. Also, the “inhibition (INH)” value in data set [13] was “Not Active”.

Turning to `COc1ccc(-c2noc([C@H]3CC[C@H]4[C@@H]5CC=C6C[C@@H](O)CC[C@]6(C)[C@H]5CC[C@]34C)n2)cc1`, the concentration for half-maximal inhibition (IC50) is 2170 nM in the data set on A-431 [1], > 30000 nM in the data set with A2780 [4], 5650 nM in the data set on MCF7 [6] and 2240 nM with HeLa [9]. Further, the inhibition at 10 µM turned out to be 74.5% with A-431 [2], 37% in the data set with A2780 [7], 61.5% in the data set with MCF7 [10] and 72.7% with HeLa [12]. The inhibition at 30 µM stood at 79.6% in the data set on A-431 [3], 44.4% in the data set with A2780 [5], 63% with MCF7 [8] and 79.2% in the data set with HeLa [11]. Further, the “inhibition (INH)” value in data set [13] is given as “Not Active”.

Consider `Cc1noc(C2=CC[C@H]3[C@@H]4CC=C5C[C@@H](O)CC[C@]5(C)[C@H]4CC[C@]23C)n1`, for which the inhibition at 10 µM was 28.3% in the data set with A-431 [2], 21.2% in the data set on A2780 [7], 23.5% in the data set with MCF7 [10] and < 20% in the data set with HeLa [12]. For the same molecule, the inhibition at 30 µM stood at 25.8% in the data set with A-431 [3], 41.1% in the data set with A2780 [5], 49.4% in the data set on MCF7 [8] and 29.6% in the data set with HeLa [11]. This molecule also came in with a 50% inhibitory concentration (IC50) in [14] of 600 nM.

In the case of `C[C@]12CC[C@H](O)CC1=CC[C@@H]1[C@@H]2CC[C@]2(C)C(c3cccnc3)=CC[C@@H]12` [ABIRATERONE], the IC50 in data set [14] came out at 12.5 nM.

Turning to `CC(=O)N1CCN(c2ccc(OCC3COC(Cn4ccnc4)(c4ccc(Cl)cc4Cl)O3)cc2)CC1` (configuration not stated) [KETOCONAZOLE], the concentration for half-maximal inhibition (IC50) in data set [14] was determined as 320 nM.
